Results as given in ChEMBL document CHEMBL3286129, “Optimization of peptidomimetic boronates bearing a P3 bicyclic scaffold as proteasome inhibitors” (Eur J Med Chem, 2014).
pKi: −log10 of the molar value. The source made the active and inactive calls. The rule behind the calls is not given here.

Columns and labels:
[1] = molecular target: Chymotrypsinogen A (Bos taurus, UniProt P00766); assay: Inhibition of bovine pancreatic alpha-chymotrypsin using Suc-Leu-Leu-Val-Tyr-AMC as substrate by fluorescence assay
Method in brief: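 Enzyme incubated at 20 °C in 50 mM Tris pH 8.0, 100 mM NaCl, 5 mM EDTA, 7.5% DMSO with varied inhibitor concentrations. Substrate hydrolysis followed for 10 min. Ki from progress curves; mean of three determinations.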

[2] = molecular target: Proteasome Macropain subunit (Homo sapiens) (UniProt P49721); assay: Inhibition of trypsin-like activity of 20S proteasome in human erythrocytes using Boc-Leu-Arg-Arg-AMC as substrate by fluorescence assay; assay type: cell-based
Method in brief: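 Human 20S proteasome 0.0025 mg/mL at 30 °C in 50 mM Tris pH 7.4, 50 mM NaCl, 0.5 mM EDTA, 0.03% SDS, 7.5% DMSO. Varied inhibitor concentrations; AMC release monitored continuously for 10 min, ex 380/em 460 nm. Ki derived from progress-curve IC50 fit.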

[3] = Cytotoxicity against human colon cancer cells assessed as cell growth at 10 uM relative to control; assay type: functional; conditions: Cancer cell lines, read-out: Activity
Method in brief: (§1)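 Single-concentration screen against a panel of human cancer cell lines. Each value is the mean percent growth across the cell lines of that tumour subpanel.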

[4] = Cytotoxicity against human ovarian cancer cells assessed as cell growth at 10 uM relative to control; assay type: functional; conditions: Cancer cell lines, read-out: Activity; method in brief: as §1
[5] = molecular target: T1, Proteasome Macropain subunit MB1 (Homo sapiens, UniProt P28074); assay: Inhibition of chymotrypsin-like activity of 20S proteasome in human erythrocytes using Suc-Leu-Leu-Val-Tyr-AMC as substrate by fluorescence assay; conditions: for pKi: read-out: Ki
T1 sequence (P28074 whole entry): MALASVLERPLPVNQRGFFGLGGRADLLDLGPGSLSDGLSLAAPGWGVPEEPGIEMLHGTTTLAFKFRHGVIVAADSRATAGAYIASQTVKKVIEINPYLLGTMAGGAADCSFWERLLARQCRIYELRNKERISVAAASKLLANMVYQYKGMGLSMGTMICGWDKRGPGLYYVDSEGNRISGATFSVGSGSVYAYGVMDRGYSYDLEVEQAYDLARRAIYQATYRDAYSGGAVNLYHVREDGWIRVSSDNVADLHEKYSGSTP

[6] = Cytotoxicity against human NSCLC cells assessed as cell growth at 10 uM relative to control; assay type: functional; conditions: read-out: Activity; method in brief: as §1
[7] = Cytotoxicity against human prostate cancer cells assessed as cell growth at 10 uM relative to control; assay type: functional; conditions: Cancer cell lines, read-out: Activity; method in brief: as §1
[8] = Cytotoxicity against human melanoma cells assessed as cell growth at 10 uM relative to control; assay type: functional; conditions: read-out: Activity; method in brief: as §1
[9] = molecular target: T2, Proteasome Macropain subunit MB1 (Homo sapiens) (UniProt P28074); assay: Inhibition of chymotrypsin-like activity of 20S proteasome in human erythrocytes using Suc-Leu-Leu-Val-Tyr-AMC as substrate at 20 uM by fluorescence assay relative to control
T2 sequence (whole entry): T1 sequence (P28074 whole entry)
Method in brief: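 Single inhibitor concentration, equivalent DMSO as negative control. AMC fluorescence read at ex 380/em 460 nm; percent inhibition of ChT-L activity.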

[10] = Cytotoxicity against human breast cancer cells assessed as cell growth at 10 uM relative to control; assay type: functional; conditions: Cancer cell lines, read-out: Activity; method in brief: as §1
[11] = Cytotoxicity against human leukemia cells assessed as cell growth at 10 uM relative to control; assay type: functional; conditions: read-out: Activity; method in brief: as §1
[12] = Cytotoxicity against human renal cancer cells assessed as cell growth at 10 uM relative to control; assay type: functional; conditions: Cancer cell lines, read-out: Activity; method in brief: as §1
[13] = Cytotoxicity against human CNSC cells assessed as cell growth at 10 uM relative to control; assay type: functional; conditions: read-out: Activity; method in brief: as §1
[14] = molecular target: Proteasome component C5 (Homo sapiens) (UniProt P20618); assay: Inhibition of PGPH-like activity of 20S proteasome in human erythrocytes using Z-Leu-Leu-Glu-AMC as substrate at 20 uM by fluorescence assay relative to control
Method in brief: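 Single-concentration screen of PGPH activity. Human 20S proteasome (0.004 mg/mL) at 30 °C in 50 mM Tris pH 7.5 with 25 mM KCl, 10 mM NaCl, 1 mM MgCl2, 0.03% SDS, 5% DMSO; equivalent DMSO as control. AMC fluorescence at ex 380/em 460 nm.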

[15] = molecular target: T3, Proteasome component C5 (Homo sapiens, UniProt P20618); assay: Inhibition of PGPH-like activity of 20S proteasome in human erythrocytes using Z-Leu-Leu-Glu-AMC as substrate by fluorescence assay
T3 sequence (P20618 whole entry): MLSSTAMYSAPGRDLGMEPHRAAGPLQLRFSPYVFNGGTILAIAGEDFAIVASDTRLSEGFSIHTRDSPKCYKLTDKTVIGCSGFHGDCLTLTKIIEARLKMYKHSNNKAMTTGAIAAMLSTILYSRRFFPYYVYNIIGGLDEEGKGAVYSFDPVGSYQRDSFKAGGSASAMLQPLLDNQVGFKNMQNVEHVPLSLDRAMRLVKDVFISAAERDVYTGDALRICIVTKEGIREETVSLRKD
Method in brief: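 Human 20S proteasome 0.004 mg/mL, 30 °C, 50 mM Tris pH 7.5 with 25 mM KCl, 10 mM NaCl, 1 mM MgCl2, 0.03% SDS, 5% DMSO. Ki from 4-parameter IC50 fit of progress curves, corrected to zero substrate via Km. Mean of three.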

Sequence of Proteasome Macropain subunit (Homo sapiens) (P49721 whole entry): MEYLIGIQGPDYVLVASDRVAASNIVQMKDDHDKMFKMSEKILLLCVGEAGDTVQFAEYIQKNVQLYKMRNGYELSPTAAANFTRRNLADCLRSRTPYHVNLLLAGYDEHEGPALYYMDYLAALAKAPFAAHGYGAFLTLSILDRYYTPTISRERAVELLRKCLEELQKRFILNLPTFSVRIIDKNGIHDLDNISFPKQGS

Ki [1] | inhibition [2] | pKi [5] | inhibition [9] | inhibition [14] | Ki [5] | Ki [15] | pKi ([1]; read-out: Ki) | SMILES | growth at 10 µM [3] | growth at 10 µM [4] | growth at 10 µM [6] | growth at 10 µM [7] | growth at 10 µM [8] | growth at 10 µM [10] | growth at 10 µM [11] | growth at 10 µM [12] | growth at 10 µM [13]
Not Active | inactive |  |  |  |  |  |  | CC(C)C[C@H](NC(=O)Cn1cc(Br)c2ncccc2c1=O)B(O)O |  |  |  |  |  |  |  |  | 
Not Active | inactive | 7.07 | > 40% |  |  |  |  | COc1cc2ccn(CCC(=O)N[C@@H](CC(C)C)B(O)O)c(=O)c2cc1OC | 90.8% | 92.6% | 90.3% | 98.8% | 63.7% | 56.9% | 59% | 89% | 78.3%
Not Active | inactive | 7.10 |  | 44% |  |  |  | CC(C)CCNC(=O)CCn1cc(Br)c2ncccc2c1=O |  |  |  |  |  |  |  |  | 
Not Active | inactive |  | > 40% |  | Not Active | Not Active |  | COc1cc2ccn(CC(=O)N[C@@H](CC(C)C)B(O)O)c(=O)c2cc1OC | 104% | 103% | 102% | 100% | 104% | 99% | 98.8% | 98.5% | 99.6%
Not Active | inactive |  | > 40% |  | Not Active | Not Active |  | CC(C)C[C@H](NC(=O)CCn1cc(Br)c2ncccc2c1=O)B(O)O |  |  |  |  |  |  |  |  | 
Not Active | inactive |  |  |  |  |  |  | CC(C)C[C@H](NC(=O)Cn1ccc2ncccc2c1=O)B(O)O |  |  |  |  |  |  |  |  | 
 | inactive | 6.31 | > 40% |  |  |  | 5.04 | CC(C)C[C@H](NC(=O)Cn1ccc2ccccc2c1=O)B(O)O | 57.9% | 86.7% | 75.6% | 80.2% | 43.5% | 51.3% | 23.1% | 39.8% | 71%
